Data set [1] deals with Liver. The data set is described as follows: Drug metabolism in BALB/c mouse liver microsomes assessed as formation of 7-Amino-2-benzyl-4-methyl-1,3-dioxo-2,3-dihydro-1H-pyrrolo-[3,4-c]pyridine-6-carboxylic Acid at 10 uM after 1 hr by LC-MS analysis in absence of NADPH. It counts as ADME.
Data set [2] has as its system Mycobacterium tuberculosis. The data set is described as follows: Antimicrobial activity against GFP expressing recombinant Mycobacterium tuberculosis H37RvMA under GAST/Fe medium assessed as growth inhibition after 14 days by broth microdilution method. It is filed as functional. To be noted: 336 h.
The subject of data set [3] is Mycobacterium tuberculosis. Put plainly: Antimicrobial activity against Mycobacterium tuberculosis H37RvMA under GAST/Fe medium assessed as growth inhibition after 14 days by alamar blue assay. To be noted: 336 h. It counts as functional. A digest of the protocol: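 Broth microdilution in GAST/Fe medium against fully virulent Mtb H37RvMa or its derived strains (cytochrome bd oxidase deletion ΔcydKO; qcrB Ala317Thr point mutant). Plates were incubated 14 days, growth was read by Alamar Blue, and MIC90 was taken as the potency value.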
A general note: The colour change of resazurin is a common sign of viable cells or microbes.

Data set [4] can be described thus: Kinetic solubility in FaSSIF at pH 6.5 after 2 hours at 25 degC by shake flask method. It is filed as physicochemical. To be noted: read-out: Kinetic_solubility.
A short description of data set [5]: Metabolic stability in human liver microsomes assessed as residual compound at 0.1 uM after 30 mins by LC-MS/MS method in presence or absence of NADPH. It counts as ADME. To be noted: read-out: Stability. (Liver microsomes are a subcellular fraction often used to study metabolism.)
The nature of data set [6]: Metabolic stability in rat liver microsomes assessed as residual compound at 0.1 uM after 30 mins by LC-MS/MS method in presence or absence of NADPH. It is filed as ADME. To be noted: read-out: Stability.
Data set [7] in a line: Metabolic stability in mouse liver microsomes assessed as residual compound at 0.1 uM after 30 mins by LC-MS/MS method in presence or absence of NADPH. It is filed as ADME. The conditions noted are these: read-out: Stability.
A further data set has as its system Vero. The data set is described as follows: Cytotoxicity against African green monkey Vero cells assessed as cell viability by MTT assay. It counts as cell-based. To be noted: Chlorocebus sabaeus. Summed up:
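VERO kidney epithelial cells from African green monkey were exposed to compounds at concentrations up to 100 μM, and IC₅₀ was reported.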
On the technique in general: Tetrazolium assays rely on reduction of a dye to a coloured formazan, in cell work by metabolically active cells.

The subject of data set [8] is Mycobacterium tuberculosis. Put plainly: Antimicrobial activity against GFP expressing recombinant Mycobacterium tuberculosis H37RvMA under 7H9 medium assessed as growth inhibition after 14 days by broth microdilution method. It is filed as functional. To be noted: 336 h.
The subject of data set [9] is Mycobacterium tuberculosis. Put plainly: Antimicrobial activity against clinical isolates of Mycobacterium tuberculosis SAWC 2371 Haarlem under 7H9 medium assessed as growth inhibition after 14 days by alamar blue assay. It counts as functional. The conditions noted are these: 336 h.
The test system of data set [10] is Mycobacterium tuberculosis. Put plainly: Antimicrobial activity against clinical isolates of Mycobacterium tuberculosis SAWC 3385 Cas1/Delhi under 7H9 medium assessed as growth inhibition after 14 days by alamar blue assay. It counts as functional. The conditions noted are these: 336 h.
Data set [11] has as its system Mycobacterium tuberculosis. Put plainly: Antimicrobial activity against clinical isolates of Mycobacterium tuberculosis SAWC 3906 Atyp-beijing under 7H9 medium assessed as growth inhibition after 14 days by alamar blue assay. To be noted: 336 h. It is filed as functional.
Data set [12] relates to Plasma. Put plainly: Drug metabolism in C57/BL6 mouse plasma assessed as formation of 7-Amino-2-benzyl-4-methyl-1,3-dioxo-2,3-dihydro-1H-pyrrolo-[3,4-c]pyridine-6-carboxylic Acid by LC-MS analysis in absence of NADPH. It is filed as ADME, cell-free.
Data set [13] deals with Mycobacterium tuberculosis. The data set is described as follows: Drug metabolism in supernatant of Mycobacterium tuberculosis assessed as formation of 7-Amino-2-benzyl-4-methyl-1,3-dioxo-2,3-dihydro-1H-pyrrolo-[3,4-c]pyridine-6-carboxylic Acid in absence of NADPH. It counts as ADME, organism-based.
A further data set concerns CHO. The data set is described as follows: Cytotoxicity against CHO cells assessed as cell viability by MTT assay. It counts as cell-based. The conditions noted are these: Cricetulus griseus.
Data set [14] deals with Plasma. Put plainly: Drug level in C57/BL6 mouse plasma treated with ethyl 7-Amino-2-benzyl-4-methyl-1,3-dioxo-2,3-dihydro-1Hpyrrolo[3,4-c]pyridine-6-carboxylate by LC-MS analysis in absence of NADPH. It is filed as ADME, cell-free.
For data set [15], the system named is Liver. The data set is described as follows: Drug level in BALB/c mouse liver microsomes treated with ethyl 7-Amino-2-benzyl-4-methyl-1,3-dioxo-2,3-dihydro-1Hpyrrolo[3,4-c]pyridine-6-carboxylate at 10 uM after 1 hr by LC-MS analysis in absence of NADPH. It is filed as ADME.
Data set [16] deals with Mycobacterium tuberculosis. Put plainly: Drug level in supernatant of Mycobacterium tuberculosis treated with Ethyl 7-Amino-2-benzyl-4-methyl-1,3-dioxo-2,3-dihydro-1Hpyrrolo[3,4-c]pyridine-6-carboxylate in absence of NADPH. It is filed as ADME, organism-based.
The subject of data set [17] is Liver. The data set is described as follows: Drug level in BALB/c mouse liver microsomes treated with 7-Amino-2-benzyl-4-methyl-6-(3-methyl-1,2,4-oxadiazol-5-yl)-1H-pyrrolo[3,4-c]pyridine-1,3(2H)-dione at 10 uM after 1 hr by LC-MS analysis. It is filed as ADME.
In data set [18] the test system is Plasma. Put plainly: Drug metabolism in C57/BL6 mouse plasma treated with 7-Amino-2-benzyl-4-methyl-6-(3-methyl-1,2,4-oxadiazol-5-yl)-1H-pyrrolo[3,4-c]pyridine-1,3(2H)-dione by LC-MS analysis. It counts as ADME, cell-free.

≈ marks a conversion by molar mass, not a printed value.

As a reminder, the MIC90 is the lowest concentration that inhibits either 90% of growth or 90% of the strains tested, depending on the study. For orientation: IC50 means the concentration needed to halve the response being measured.

Take `CCOC(=O)c1nc(C)c2c(c1N)C(=O)N(Cc1ccccc1)C2=O`: the Drug metabolism entry (with Liver [1]; in the data set on Plasma [12]; in data set [13]) was “metabolite_detected” in each case. The MIC90 in [2] is 0.132 µM; in data set [3], below 0.156 µM; in data set [8], above 20 µM; in [9] it was below 0.08 µM; in data set [10], below 0.08 µM; in data set [11] it was below 0.08 µM. The solubility kinetic at 2 h in [4] is below 5 µM. In addition, the remaining at 0.5 h, 0.1 µM is 14% in [5], 19% in [6] and 18% in [7]. Moreover, the IC50 in the data set on Vero was above 100 µM.
Take `Cc1nc(C(=O)O)c(N)c2c1C(=O)N(Cc1ccccc1)C2=O`: the MIC90 in data set [3] worked out at 3.13 µM (≈ 0.974 µg/mL). For the same compound, the solubility kinetic at 2 h in data set [4] was 177 µM (≈ 55.1 µg/mL). The values for the remaining at 0.5 h, 0.1 µM in [5], in data set [6] and in data set [7] were 64%, 71% and 79%, respectively. Besides, the IC50 with CHO is above 100 µM. Moreover, the Drug metabolism result (in the data set with Plasma [14]; in the data set with Liver [15]; in [16]; in the data set with Liver [17]; in the data set with Plasma [18]) was “metabolite_detected” in each case.

The values above are taken from ChEMBL document CHEMBL3734652, “Pyrrolo[3,4-c]pyridine-1,3(2H)-diones: A Novel Antimycobacterial Class Targeting Mycobacterial Respiration” (J Med Chem, 2015).
